Measured values taken from ChEMBL document CHEMBL4265973, “Broad-spectrum antibacterial amphiphilic aminoglycosides: A new focus on the structure of the lipophilic groups extends the series of active dialkyl neamines” (Eur J Med Chem, 2018).
In brackets after ≈: the same amount, converted by molar mass.

Legend:
Pseudomonas aeruginosa [1] = test: Antibacterial activity against Pseudomonas aeruginosa ATCC 27853 by microdilution assay; assay type: functional
Outline: (§1)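 Broth microdilution per CLSI recommendations, using a fresh culture in cation-adjusted Mueller-Hinton broth (CA-MHB) and a starting inoculum of 10^6 cells; the MIC is the value read.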

Pseudomonas aeruginosa [2] = test: Antibacterial activity against Pseudomonas aeruginosa FO3 harboring AAC6'-2A by microdilution assay; assay type: functional
Outline: (§2)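 Broth microdilution MIC per CLSI recommendations, fresh culture in cation-adjusted Mueller-Hinton broth, starting inoculum 10^6 cells.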

Escherichia coli [3] = test: microbe, parasite or virus in culture; settings: ATCC 25922
Klebsiella pneumoniae = test: Antibacterial activity against Klebsiella pneumoniae 700603 by microdilution assay; assay type: functional; outline: as §1
Pseudomonas aeruginosa [4] = test: Antibacterial activity against Pseudomonas aeruginosa PA22 harboring surexp MexXY by microdilution assay; assay type: functional; outline: as §2
[5] = Cytotoxicity against mouse J774 cells assessed as cell viability at 30 uM after 24 hrs by MTT assay relative to control; assay type: cell-based; settings: J774 cells, read-out: Activity
Outline: (§3)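 Murine J774 macrophages are exposed for 24 h to compound at 10 or 30 µM, then given 0.2 mg/mL MTT for 1 h. The reaction is stopped with DMSO and OD read at 570 nm; viability is metabolic activity as % of control. The number of independent experiments is given per value.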

Staphylococcus aureus [6] = test: Antibacterial activity against Staphylococcus aureus ATCC 25923 by microdilution assay; assay type: functional; outline: as §2
Staphylococcus aureus [7] = test: Antibacterial activity against methicillin-resistant Staphylococcus aureus ATCC 33592 by microdilution assay; assay type: functional; outline: as §2
Escherichia coli [8] = test: Antibacterial activity against Escherichia coli L8058.1 harboring ANT2'-1A by microdilution assay; assay type: functional; outline: as §2
Escherichia coli [9] = test: Antibacterial activity against Escherichia coli PAZ505H8101 harboring AAC6'-1B by microdilution assay; assay type: functional; outline: as §2
Pseudomonas aeruginosa [10] = test: Antibacterial activity against Pseudomonas aeruginosa PA406 harboring triABC deletion mutant by microdilution assay; assay type: functional; outline: as §2
Acinetobacter lwoffii [11] = test: Antibacterial activity against Acinetobacter lwoffii ATCC 17925 by microdilution assay; assay type: functional; outline: as §1
Staphylococcus aureus [12] = test: Antibacterial activity against Staphylococcus aureus SA-1 expressing NorA pump by microdilution assay
Acinetobacter lwoffii [13] = test: Antibacterial activity against Acinetobacter lwoffii AI.88-483 harboring APH3'-6A by microdilution assay; assay type: functional; outline: as §2
[14] = Cytotoxicity against mouse J774 cells assessed as cell viability at 10 uM after 24 hrs by MTT assay relative to control; assay type: cell-based; settings: J774 cells, read-out: Activity; outline: as §3

SMILES	MIC (Pseudomonas aeruginosa [1])	MIC (Pseudomonas aeruginosa [2])	MIC (Escherichia coli [3])	MIC (Klebsiella pneumoniae)	MIC (Pseudomonas aeruginosa [4])	viability at 24 h, 30 µM [5]	MIC (Staphylococcus aureus [6])	MIC (Staphylococcus aureus [7])	MIC (Escherichia coli [8])	MIC (Escherichia coli [9])	MIC (Pseudomonas aeruginosa [10])	MIC (Acinetobacter lwoffii [11])	MIC (Staphylococcus aureus [12])	MIC (Acinetobacter lwoffii [13])	viability at 24 h, 10 µM [14]
CCCCCCCCCCCO[C@@H]1[C@@H](N)[C@@H](O[C@H]2[C@H](O)[C@@H](O)[C@H](N)C[C@@H]2N)O[C@H](CN)[C@H]1O	> 128 µg/mL	> 128 µg/mL	64 µg/mL (≈ 134 µM)	> 128 µg/mL	> 128 µg/mL	77.1%	16 µg/mL (≈ 33.6 µM)	16 µg/mL (≈ 33.6 µM)	32 µg/mL (≈ 67.1 µM)	32 µg/mL (≈ 67.1 µM)	4 to 8 µg/mL (≈ 8.39 to 16.8 µM)	32 µg/mL (≈ 67.1 µM)	16 µg/mL (≈ 33.6 µM)	> 128 µg/mL	81.8%
CCCCCCCCCCCO[C@@H]1[C@@H](O)[C@H](O[C@H]2O[C@H](CN)[C@@H](O)[C@H](OCCCCCCC)[C@H]2N)[C@@H](N)C[C@H]1N	2 µg/mL (≈ 3.48 µM)	4 µg/mL (≈ 6.96 µM)	16 µg/mL (≈ 27.8 µM)	8 µg/mL (≈ 13.9 µM)	4 µg/mL (≈ 6.96 µM)	38.8%	1 µg/mL (≈ 1.74 µM)	1 µg/mL (≈ 1.74 µM)	4 µg/mL (≈ 6.96 µM)	4 µg/mL (≈ 6.96 µM)	2 µg/mL (≈ 3.48 µM)	2 µg/mL (≈ 3.48 µM)	1 µg/mL (≈ 1.74 µM)	> 128 µg/mL	82.9%
CCCCCCCO[C@@H]1[C@@H](O)[C@H](O[C@H]2O[C@H](CN)[C@@H](O)[C@H](O)[C@H]2N)[C@@H](N)C[C@H]1N	> 128 µg/mL	> 128 µg/mL	> 128 µg/mL	> 128 µg/mL	> 128 µg/mL	71.3%	> 128 µg/mL	> 128 µg/mL	> 128 µg/mL	> 128 µg/mL	> 128 µg/mL	64 µg/mL (≈ 152 µM)	> 128 µg/mL	> 128 µg/mL	84.3%
CCCCCCCCCCCO[C@@H]1[C@@H](O)[C@H](O[C@H]2O[C@H](CN)[C@@H](O)[C@H](O)[C@H]2N)[C@@H](N)C[C@H]1N	> 128 µg/mL	> 128 µg/mL	> 128 µg/mL	> 128 µg/mL	> 128 µg/mL	83.4%	32 µg/mL (≈ 67.1 µM)	8 µg/mL (≈ 16.8 µM)	> 128 µg/mL	> 128 µg/mL	16 µg/mL (≈ 33.6 µM)	64 µg/mL (≈ 134 µM)	8 µg/mL (≈ 16.8 µM)	> 128 µg/mL	74.7%
CCCCCCCO[C@@H]1[C@@H](N)[C@@H](O[C@H]2[C@H](O)[C@@H](OCCCCCCC)[C@H](N)C[C@@H]2N)O[C@H](CN)[C@H]1O	32 µg/mL (≈ 61.7 µM)	8 µg/mL (≈ 15.4 µM)	32 µg/mL (≈ 61.7 µM)	64 µg/mL (≈ 123 µM)	16 µg/mL (≈ 30.8 µM)	79.9%	8 µg/mL (≈ 15.4 µM)	8 µg/mL (≈ 15.4 µM)	32 µg/mL (≈ 61.7 µM)	16 µg/mL (≈ 30.8 µM)	4 µg/mL (≈ 7.71 µM)	32 µg/mL (≈ 61.7 µM)	8 µg/mL (≈ 15.4 µM)	> 128 µg/mL	96.3%
CCCCCCCCCCCO[C@@H]1[C@@H](N)[C@@H](O[C@H]2[C@H](O)[C@@H](OCCCCCCC)[C@H](N)C[C@@H]2N)O[C@H](CN)[C@H]1O	2 µg/mL (≈ 3.48 µM)	4 µg/mL (≈ 6.96 µM)	2 µg/mL (≈ 3.48 µM)	4 µg/mL (≈ 6.96 µM)	4 µg/mL (≈ 6.96 µM)	39.1%	1 µg/mL (≈ 1.74 µM)	1 µg/mL (≈ 1.74 µM)	4 µg/mL (≈ 6.96 µM)	2 µg/mL (≈ 3.48 µM)	2 µg/mL (≈ 3.48 µM)	2 µg/mL (≈ 3.48 µM)	32 µg/mL (≈ 55.7 µM)	> 128 µg/mL	88.4%
CCCCCCCCCCO[C@@H]1[C@@H](N)[C@@H](O[C@H]2[C@H](O)[C@@H](OCCCCCCCCCC)[C@H](N)C[C@@H]2N)O[C@H](CN)[C@H]1O	4 µg/mL (≈ 6.63 µM)	4 µg/mL (≈ 6.63 µM)	2 µg/mL (≈ 3.32 µM)	16 µg/mL (≈ 26.5 µM)	4 µg/mL (≈ 6.63 µM)	14.5%	1 µg/mL (≈ 1.66 µM)	1 to 2 µg/mL (≈ 1.66 to 3.32 µM)	128 µg/mL (≈ 212 µM)	8 µg/mL (≈ 13.3 µM)	8 µg/mL (≈ 13.3 µM)	2 µg/mL (≈ 3.32 µM)	1 µg/mL (≈ 1.66 µM)	64 µg/mL (≈ 106 µM)	85.5%
NCC[C@H](O)C(=O)N[C@@H]1C[C@H](N)[C@@H](O[C@H]2O[C@H](CN)[C@@H](O)[C@H](O)[C@H]2O)[C@H](O)[C@H]1O[C@H]1O[C@H](CO)[C@@H](O)[C@H](N)[C@H]1O [AMIKACIN]	2 to 4 µg/mL (≈ 3.42 to 6.83 µM)	8 µg/mL (≈ 13.7 µM)	4 µg/mL (≈ 6.83 µM)	1 µg/mL (≈ 1.71 µM)	8 µg/mL (≈ 13.7 µM)		4 µg/mL (≈ 6.83 µM)	8 to 16 µg/mL (≈ 13.7 to 27.3 µM)	8 µg/mL (≈ 13.7 µM)	64 µg/mL (≈ 109 µM)	1 µg/mL (≈ 1.71 µM)	< 0.25 µg/mL	2 µg/mL (≈ 3.42 µM)	128 µg/mL (≈ 219 µM)	
CCCCCCCO[C@@H]1[C@@H](N)[C@@H](O[C@H]2[C@H](O)[C@@H](O)[C@H](N)C[C@@H]2N)O[C@H](CN)[C@H]1O	> 128 µg/mL	> 128 µg/mL	> 128 µg/mL	> 128 µg/mL	> 128 µg/mL	70.2%	> 128 µg/mL	> 128 µg/mL	> 128 µg/mL	> 128 µg/mL	> 128 µg/mL	64 µg/mL (≈ 152 µM)	> 128 µg/mL	> 128 µg/mL	77.5%
